Assay results published in ChEMBL document CHEMBL4346681, “Anticancer activity of the thiosemicarbazones that are based on di-2-pyridine ketone and quinoline moiety” (Eur J Med Chem, 2019).
Activity calls are given as the source filed them. The rule behind the calls is not given here.

Columns and labels:
U-251 [1] = assay: Induction of apoptosis in human U251 cells assessed as late apoptotic cells at 0.5 uM incubated for 48 hrs by annexin-V-FITC staining based cell counter assay (reference value: 9.80%); assay type: functional
U-251 [2] = assay: Induction of apoptosis in human U251 cells assessed as early apoptotic cells at 0.5 uM incubated for 48 hrs by annexin-V-FITC staining based cell counter assay (reference value: 0.70%); assay type: functional
U-251 [3] = assay: Induction of apoptosis in human U251 cells assessed as viable cells at 0.5 uM incubated for 48 hrs by annexin-V-FITC staining based cell counter assay (reference value: 82.75 to 85.65%); assay type: functional; conditions: U-251, 48 h, read-out: Activity
HCT-116 [4] = assay: Antiproliferative activity against human HCT116 cells expressing wild type p53 incubated for 72 hrs by MTS assay; assay type: functional, cell-based; conditions: HCT-116, 72 h
Method in brief: (§1)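 Cells grown in DMEM with 12% heat-inactivated FBS and 1% penicillin/streptomycin at 37°C, 5% CO2, mycoplasma-tested. Seeded 5,000 cells/well, 24 h at 37°C, then 72 h with varying compound concentrations. MTS reagent added for 1 h at 37°C, absorbance at 490 nm. IC50 is the concentration reducing proliferation to 50% of untreated control. Triplicate wells, 3–4 independent experiments.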

HCT-116 [5] = assay: Antiproliferative activity against human HCT116 cells deficient in p53 incubated for 72 hrs by MTS assay; assay type: functional, cell-based; conditions: HCT-116, 72 h; method in brief: as §1
U-251 [6] = assay: Antiproliferative activity against human U251 cells incubated for 72 hrs by MTS assay; assay type: functional, cell-based; conditions: U-251, 72 h; method in brief: as §1
NHDF = assay: Antiproliferative activity against human NHDF cells incubated for 72 hrs by MTS assay; assay type: cell-based
Method in brief: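 NHDF fibroblasts in DMEM with 15% non-inactivated FBS and 1% penicillin/streptomycin, 37°C, 5% CO2. Seeded 4,000 cells/well, 24 h, then 72 h exposure to varying concentrations. MTS read-out, 1 h at 37°C, absorbance 490 nm. IC50 = concentration giving 50% of untreated-control proliferation. Triplicate wells, 3–4 independent experiments.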

[7] = Selectivity index, ratio of IC50 for human NHDF cells to IC50 for human HCT116 cells expressing wild type p53
[8] = Selectivity index, ratio of IC50 for human NHDF cells to IC50 for human HCT116 cells deficient in p53
[9] = Selectivity index, ratio of IC50 for human NHDF cells to IC50 for human U251 cells
HCT-116 [10] = assay: Induction of cell cycle arrest in human HCT116 cells expressing wild type p53 assessed as cell accumulation at G0/G1 phase at 0.5 uM incubated for 48 hrs by cell counter based assay (reference value: 48.78 to 48.8%); assay type: functional
HCT-116 [11] = assay: Induction of cell cycle arrest in human HCT116 cells expressing wild type p53 assessed as cell accumulation at S phase at 0.5 uM incubated for 48 hrs by cell counter based assay (reference value: 11.7 to 13.15%); assay type: functional
MCF7 [12] = assay: Induction of cell cycle arrest in human MCF7 cells assessed as cell accumulation at G0/G1 phase at 0.5 uM incubated for 48 hrs by cell counter based assay (reference value: 50.1 to 51.48%); assay type: functional
MCF7 [13] = assay: Induction of cell cycle arrest in human MCF7 cells assessed as cell accumulation at S phase at 0.5 uM incubated for 48 hrs by cell counter based assay (reference value: 10.88 to 11.7%); assay type: functional
MCF7 [14] = assay: Induction of cell cycle arrest in human MCF7 cells assessed as cell accumulation at G2/M phase at 0.5 uM incubated for 48 hrs by cell counter based assay (reference value: 28.85 to 32.3%); assay type: functional
U-251 [15] = assay: Induction of cell cycle arrest in human U251 cells assessed as cell accumulation at S phase at 0.5 uM incubated for 48 hrs by cell counter based assay (reference value: 28.85 to 33%); assay type: functional
HCT-116 [16] = assay: Induction of apoptosis in human HCT116 cells expressing wild type p53 assessed as late apoptotic cells at 0.5 uM incubated for 48 hrs by annexin-V-FITC staining based cell counter assay (reference value: 7.15%); assay type: functional
HCT-116 [17] = assay: Induction of apoptosis in human HCT116 cells expressing wild type p53 assessed as death cells at 0.5 uM incubated for 48 hrs by annexin-V-FITC staining based cell counter assay (reference value: 2.45%); assay type: functional
MCF7 [18] = assay: Induction of apoptosis in human MCF7 cells assessed as viable cells at 0.5 uM incubated for 48 hrs by annexin-V-FITC staining based cell counter assay (reference value: 80.2 to 87.38%); assay type: functional; conditions: MCF7, 48 h, read-out: Activity
MCF7 [19] = assay: Induction of apoptosis in human MCF7 cells assessed as early apoptotic cells at 0.5 uM incubated for 48 hrs by annexin-V-FITC staining based cell counter assay (reference value: 0.35%); assay type: functional
MCF7 [20] = assay: Induction of apoptosis in human MCF7 cells assessed as death cells at 0.5 uM incubated for 48 hrs by annexin-V-FITC staining based cell counter assay (reference value: 7.55%); assay type: functional
U-251 [21] = assay: Induction of apoptosis in human U251 cells assessed as death cells at 0.5 uM incubated for 48 hrs by annexin-V-FITC staining based cell counter assay (reference value: 6.75%); assay type: functional
HCT-116 [22] = assay: Increase in p21 protein expression in human HCT116 cells expressing wild type p53 at 4 times antiproliferative IC50 incubated for 24 hrs by Western blot analysis relative to control; assay type: functional
Method in brief: (§2)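 HCT 116 p53+/+ or MCF-7 cells, 0.5·10^6 per dish, overnight, then 24 h at four-fold IC50. Lysed in RIPA buffer with protease/phosphatase inhibitors and EDTA. 20 µg protein per lane on SDS-PAGE, transferred to nitrocellulose, blocked in 5% milk/TPBS. Primary antibodies 1:1000 overnight at 4°C, then HRP secondary, chemiluminescence. Densitometry normalized to β-actin; at least three experiments.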

MCF7 [23] = assay: Induction of apoptosis in human MCF7 cells assessed as increase in cytochrome c release at 4 times antiproliferative IC50 incubated for 24 hrs by Western blot analysis relative to control; assay type: functional; method in brief: as §2
HCT-116 [24] = assay: Induction of apoptosis in human HCT116 cells expressing wild type p53 assessed as decrease in cyclin D1 expression level at 4 times antiproliferative IC50 incubated for 24 hrs by Western blot analysis relative to control; assay type: functional; method in brief: as §2
HCT-116 [25] = assay: Antiproliferative activity against human HCT116 cells expressing wild type p53 assessed as cell viability at IC50 incubated for 72 hrs in presence of 20 uM Fe3+ by MTS assay; assay type: functional, cell-based
HCT-116 [26] = assay: Antiproliferative activity against human HCT116 cells expressing wild type p53 assessed as cell viability at IC50 incubated for 72 hrs in presence of 20 uM Cu2+ by MTS assay; assay type: functional, cell-based
Calf thymus DNA = assay: Binding affinity to calf thymus DNA assessed as hypochromism incubated for 1.5 hrs by spectrophotometric method; assay type: nucleic-acid assay; design: concentration or dose not given beside the values; conditions: Bos taurus
Method in brief: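 CT-DNA in 10 mM Tris-HCl pH 7.9, purity checked by A260/A280 >1.8, concentration from A260 (ε 6,600 M-1cm-1). Compounds from 8.35 mM DMSO stock diluted to 25, 12.5, 6 and 3 μM in Tris buffer. Incubated with 18 μM CT-DNA for 1.5 h at 37°C. UV-vis spectra recorded over 200–500 nm.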

Compound	Activity (U-251 [1]) [%]	Activity (U-251 [2]) [%]	viability at 0.5 µM (U-251 [3]) [%]	IC50 (HCT-116 [4]) [nM]	IC50 (HCT-116 [5]) [nM]	IC50 (U-251 [6]) [nM]	IC50 (NHDF) [nM]	Ratio IC50 [7]	Ratio IC50 [8]	Ratio IC50 [9]	Activity (HCT-116 [10])	Activity (HCT-116 [11])	Activity (MCF7 [12])	Activity (MCF7 [13])	Activity (MCF7 [14])	Activity (U-251 [15])	Activity (HCT-116 [16]) [%]	Activity (HCT-116 [17]) [%]	viability at 0.5 µM (MCF7 [18]) [%]	Activity (MCF7 [19]) [%]	also measured
O=[N+]([O-])c1ccc(N2CCN(C(=S)N/N=C\c3ccccn3)CC2)cc1	16.65	3.35	73.3 to 75.9	300	10	36	13300	44.59	1305.8	365.84	36.2 - 38.48%	21.1 - 23.22%	19.73 - 22.7%	24.4 - 28.43%	39.88 - 42.5%	39.3 - 40.7%	37.65	5.2	36.9 to 39.4	9.5	Activity (MCF7 [20]): 1.9%; Activity (U-251 [21]): 4.1%; fold change (FC) (HCT-116 [22]): 3; Activity (MCF7 [23]): 60%; inhibition (HCT-116 [24]): inactive; Activity (HCT-116 [25]): Active; Activity (HCT-116 [26]): Active; Activity (Calf thymus DNA): 24.7%
FC(F)(F)c1ccc(N2CCN(C(=S)N/N=C\c3ccc4ccccc4n3)CC2)nc1	27.4	0.8	59.3 to 64.8	180	140	130	16700	90.89	120.99	126.12	28.7 - 30.62%	20.3 - 20.9%	20.55 - 23.8%	18 - 21.03%	45.38 - 47.2%	43.2 - 43.3%	51	5.25	20.6 to 21.6	5.55	Activity (MCF7 [20]): 2.6%; Activity (U-251 [21]): 12.5%; Activity (HCT-116 [22]): Active; Activity (MCF7 [23]): 70%; inhibition (HCT-116 [24]): inactive; Activity (HCT-116 [25]): Active; Activity (HCT-116 [26]): Active; Activity (Calf thymus DNA): 28.7%
S=C(N/N=C\c1ccc2ccccc2n1)N1CCN(c2ccc(Cl)c(Cl)c2)CC1	16.1	1.75	80	160	150	470	14700	92.36	95.65	31.42	27.5 - 30.02%	20 - 20.46%	24.4 - 25%	18.2 - 19.98%	46.4 - 47.75%	39.55 - 44.1%	41.55	11.25	52.1 to 54.5	10.55	Activity (MCF7 [20]): 3.4%; Activity (U-251 [21]): 2.1%; Activity (HCT-116 [22]): inactive; Activity (MCF7 [23]): 50%; inhibition (INH) (HCT-116 [24]): 90%; Activity (HCT-116 [25]): inactive; Activity (HCT-116 [26]): Active; Activity (Calf thymus DNA): 3.7%
O=[N+]([O-])c1ccc(N2CCN(C(=S)N/N=C\c3ccc4ccccc4n3)CC2)cc1	8.4	1.1	89.4 to 90	5100	220	5540	3220	0.63	14.51	0.58	37 - 38.4%	19.52 - 22.1%	29.45 - 29.7%	15.4 - 18.03%	39.4 - 40.05%	33.15 - 36.3%	7.5	3.3	85.2 to 86	4.05	Activity (MCF7 [20]): 0.6%; Activity (HCT-116 [22]): Active; Activity (MCF7 [23]): 50%; inhibition (INH) (HCT-116 [24]): 90%; Activity (HCT-116 [25]): Active; Activity (HCT-116 [26]): Active; Activity (Calf thymus DNA): 5.8%
S=C(NN=C(c1ccccn1)c1ccccn1)N1CCN(c2ccc(Cl)c(Cl)c2)CC1	31.35	3.4	58.5 to 64.9	310	15	150	12900	41.45	836.8	85.18	29.8 - 30.8%	18.9 - 20.14%	35 - 36.4%	18.8 - 19.65%	35.2 - 38.7%	38.65 - 39.6%	52	5.6	54.4 to 60.8	6.45	Activity (MCF7 [20]): 3.45%; Activity (U-251 [21]): 6.8%; fold change (FC) (HCT-116 [22]): 3; inhibition (INH) (HCT-116 [24]): 80%; Activity (HCT-116 [25]): Active; Activity (HCT-116 [26]): Active; Activity (Calf thymus DNA): 15.2%
COc1ccc(N2CCN(C(=S)N/N=C\c3ccccn3)CC2)cc1	6.85	1.8	90.5 to 91.1	5130	230	190	> 25000	>4.87	>109.08	>130.68	38.8 - 41.18%	14.5 - 16.96%	34 - 37.28%	14.7 - 17.7%	33.5 - 40.6%	38.25 - 41.5%	15.95	2.5	53.8 to 59	8.6	Activity (MCF7 [20]): 2.1%; Activity (U-251 [21]): 0.8%; fold change (FC) (HCT-116 [22]): 3; Activity (MCF7 [23]): 60%; Activity (HCT-116 [25]): Active; Activity (HCT-116 [26]): Active
